# Assay outcomes (PubChem)
# An excerpt weighted towards active compounds, which were near 9.3% of everything screened.
# D1 allo mod: allosteric modulators of human D1 dopamine receptor; P21728; HEK293 D1, CRE-luciferase, dopamine EC30 potentiation; actives deviate in either direction; B-score at 10 µM; hit rate 5.9% among 58,000;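 active = luminescence count or its row- and column-corrected plate score outside the 99.7% band of the plate's sample wells, on either side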
# Target sequence (P21728 whole entry, looked up): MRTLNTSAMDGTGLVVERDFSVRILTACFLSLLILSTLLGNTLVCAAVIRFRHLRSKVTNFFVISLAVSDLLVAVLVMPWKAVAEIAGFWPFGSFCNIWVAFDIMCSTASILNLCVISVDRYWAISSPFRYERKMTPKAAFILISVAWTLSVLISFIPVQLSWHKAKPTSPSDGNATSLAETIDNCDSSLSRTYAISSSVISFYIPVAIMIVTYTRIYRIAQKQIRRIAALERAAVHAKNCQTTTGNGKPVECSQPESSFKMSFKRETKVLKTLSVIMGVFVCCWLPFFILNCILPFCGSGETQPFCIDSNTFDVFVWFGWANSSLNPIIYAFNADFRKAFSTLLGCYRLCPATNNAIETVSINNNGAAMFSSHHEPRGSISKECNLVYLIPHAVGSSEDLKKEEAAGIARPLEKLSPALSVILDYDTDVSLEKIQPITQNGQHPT
# tolC growth inh: growth inhibitors of E. coli BW25113 tolC mutant; OD615; growth inhibition, % at 10 µM (by protocol); hit rate 2.2% among 65,000; AID 573;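 active = growth inhibition at or above a cutoff equal to the mean over every tested compound plus 3 SD, cut at about 60% in these data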;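 also: growth measured after 20 h incubation at 37 °C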
#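 signal = optical density read at 615 nm | test system = E. coli ΔtolC::kan strain BW25113 | timing = 20 h compound exposure of bacteria at 37 °C | buffer or medium = LB medium plus 50 µg/mL kanamycin | compound dosing = 10 µM final, single dose | evaluation = % inhibition of E. coli growth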
# DAT uptake mod: human DAT dopamine uptake with cocaine, either direction. hit rate 1.3% among 110,000. Q01959. AID 449768. B-score at 10 µM. LLC-PK1 hDAT cells, [14C]-dopamine uptake with cocaine IC80; actives deviate in either direction;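 active = Z score or B-score, a plate-position-corrected score, falls beyond the plate's 99.7% confidence bounds, in either direction; inactive = both scores lie inside the 99.7% bounds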;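 also: scored against the spread of the other compound wells on the same plate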
# Ecoli WT expand: growth inhibitors of E. coli BW25113 wild type. AID 710. growth inhibition, % at 100 µM. OD600 absorbance. hit rate 0.15% among 98,000;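 active = growth inhibition above about 50% at one test dose, limit read from the data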;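 also: growth measured after 20 h incubation at 37 °C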
# PostGolgi ctrl: inhibits growth of the yeast control strain; efflux-deficient yeast background strain, growth absorbance A615, 16 h; inhibition, % at 10 µM; hit rate 5% among 98,000; AID 738
# PostGolgi yeast: growth inhibition of a yeast mutant, post-Golgi transport screen; AID 739; post-Golgi transport phenotypic cell assay; hit rate 0.9% among 98,000; inhibition, % at 10 µM;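 also: yeast cells grown in 1536-well plates; yeast grown about 18 h at 30C before absorbance read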
# * hit, by the source's call; / = no result shown. Rule as the data show it, unless noted: active = inhibition above about 30%; inactive = the rest.
SMILES,D1 allo mod,tolC growth inh,DAT uptake mod,Ecoli WT expand,PostGolgi ctrl,PostGolgi yeast
CCCNC(=O)c1ccccc1NC(=O)c1ccc(CSc2ccccc2)cc1,/,/,1.9,-3,80*,12
O=C(O)C(NC(=O)c1ccccc1)=C(Cl)Cl,/,/,-0.035,/,/,/
C=C[C@H]1[C@H](OC2OC(CO)C(O)C(O)C2O)OC=C(C(=O)OC)[C@H]1C[C@H]1CC(=O)C[C@H](CC(=O)CCc2ccc(O)cc2)O1 (stereo partly drawn),/,/,0.81,/,/,/
COc1ccc(C)cc1S(=O)(=O)N(CC(=O)N1CCCC1)c1ccccc1,-0.53,-4,-0.097,5,4,-10
Cn1ccnc1SCC(=O)Nc1cc(C(F)(F)F)ccc1N1CCOCC1,/,/,-0.024,-1,6,-4
O=C1c2ccccc2C(Nc2ccc3c(c2)OCCO3)N1c1ccc(Cl)cn1 (stereo not drawn),-0.089,20,-0.87,0,35*,1
COc1nnc(-c2ccc(N3CCCCC3)c(NC(C)=O)c2)c2ccccc12,/,/,2.1,9,11,-1
CCOC(=O)c1c2n(c3c(NCc4ccccc4)ncnc13)CCCC2,-0.51,8,2.3*,6,4,2
CN(Cc1cccs1)C(=O)COc1ccc(-c2nnco2)cc1,-0.34,-11,-0.045,3,19,5
COc1ccc(CNc2nc(NCc3ccc(OC)cc3)n(C(=O)c3ccccc3[N+](=O)[O-])n2)cc1,/,/,0.8,-25,16,4
COC(=O)c1ccccc1S(=O)(=O)N(CCCO)Cc1cc2c(C)ccc(C)c2[nH]c1=O,0.5,5,0.45,-3,36*,10
CCOc1ccc(-n2ccnc2SCC(=O)NCc2ccc3c(c2)OCO3)cc1,0.17,14,0.23,-2,6,-7
Cc1ccccc1-n1c(SCc2c(C)noc2C)nnc1-c1c[nH]c2ccccc12,-6.2*,-3,-1.1,-7,8,-2
CC(=O)CSc1nnc(Cc2ccc3c(c2)OCO3)o1,/,/,0.72,/,/,/
c1ccc(C2=Nc3ccccc3NC(c3ccccc3)C2)cc1 (stereo not drawn),/,/,0.27,-15,36*,-18
COc1cccc(-n2nnnc2SCC(=O)Nc2ccc3c(c2)OCCO3)c1,/,/,0.39,-4,31*,39*
O=C(c1cc2ccccc2o1)N1CCN(c2ccccc2Cl)CC1,-0.023,100*,0.3,-10,40*,1
CC1(C)Cc2c(C#N)c(NCc3ccco3)nc(-c3ccco3)c2CO1,/,7,-0.63,-11,13,-1
O=C(OCC(=O)N1CCN(C(=O)c2ccco2)CC1)c1cc(-c2ccccc2)nc2ccccc12,/,28,1.1,-14,47*,44*
CC(=O)c1sc(NC(=O)C=C(C)C)nc1C,0.12,-13,0.17,1,14,-7
CSc1nc2nccc(-c3ccc(Oc4ccccc4)cc3)n2n1,/,/,0.58,-3,33*,-1
CCc1nnc(NC(=O)c2ccc(COc3ccccc3)o2)s1,-0.86,-2,0.99,0,53*,-8
CC1CN(C2CCN(C(=O)c3ccccc3Cl)CC2)CC(C)O1 (stereo not drawn),/,1,0.33,2,5,-2
CN1CCC(=NNC(=O)CSCc2ccccc2)CC1,/,/,0.25,-3,39*,-4
CC12CC3(C)CC(C)(C1)CC(NC(=O)N1CCCC1)(C2)C3,/,/,1.1,3,32*,12
SMILES,D1 allo mod,tolC growth inh,DAT uptake mod,Ecoli WT expand,PostGolgi ctrl,PostGolgi yeast
COc1cc(NS(=O)(=O)c2ccc(C)cc2)c2ncccc2c1,1.3,26,-1.2,-5,36*,-1
Fc1ccc(-n2nnc(-c3cnc4ccccc4c3)n2)cc1,/,/,-0.026,/,/,/
Cc1ccc(/C(O)=C2\C(=O)C(=O)N(c3cc(C)on3)C2c2cccc(Br)c2)cc1 (stereo not drawn),0.044,65*,0.92,-7,-1,2
COc1ccc(OC)c(S(=O)(=O)NCc2csc(-c3ccccc3)n2)c1,-0.21,13,2.4*,1,10,6
CCOc1ccc(NC(=O)C(C)Oc2ccccc2C(=O)Nc2ccc(C)c(Cl)c2)cc1 (stereo not drawn),/,/,2.7*,-7,1,4
O=C(CCn1c(=O)oc2ccccc21)N1CCN(c2ccccc2Cl)CC1,1.4,12,3.4*,-12,16,-4
CC(C)(C)c1ccc(C(=O)NNC(=O)Cc2cccc3ccccc23)cc1,/,/,0.22,8,40*,-1
CCN(CC)C(NC(=O)Cc1ccccc1)C(Cl)(Cl)Cl (stereo not drawn),/,/,0.15,4,6,5
O=C(c1ccccc1)N1CCN(C(=O)c2cc3ccccc3o2)CC1,/,/,-0.7,1,31*,3
CCOC(=O)c1cncc(C(=O)O)c1,/,/,0.91,-10,-2,-8
CCOC(=O)c1ncn2c1C(=O)OC2(C)C,-0.46,-12,-1.5,1,3,2
CCOc1ccc(NC(=O)CSc2nnc(C34CC5CC(CC(C5)C3)C4)n2C)cc1,/,/,-0.086,-20,-6,-1
CC(C)(C)c1ccc(OCc2nc(-c3ccccn3)no2)c(Br)c1,-3.1,100*,0.052,3,32*,-1
CCSc1nnc(NC(=O)c2cccc(OCc3c(C)noc3C)c2)s1,-0.77,62*,0.79,-6,4,3
Cc1nn(Cc2c(Cl)cccc2Cl)c(C)c1NC(=O)c1cc(C(C)C)on1,0.32,16,-1.3,3,-2,-10
Cc1ccc(C(=O)Nc2ncc(Cc3ccccc3)s2)o1,-2.8*,28,-0.64,2,22,-7
O=C1OCC2OC(O)C(O)C(O)C2OC(=O)c2cc(O)c(O)c(O)c2-c2c(O)c(O)c3oc(=O)c4c(c(O)c(O)c5oc(=O)c2c3c54)-c2c1cc(O)c(O)c2O (stereo not drawn),/,/,1,/,/,/
CCOc1cc(S(=O)(=O)N2CCCCC2)ccc1Cl,-4*,-2,/,-4,-2,3
CN(C)C(=O)c1ccccc1Sc1cc(Cl)ccc1Cl,/,/,0.31,6,35*,5
CCN(CC)CCCN(Cc1cc2cc3c(cc2[nH]c1=O)OCO3)C(=O)Nc1ccccc1OC,0.2,-4,0.74,1,-3,5
O=C1C2=C(Nc3ccccc3SC2c2ccco2)c2ccccc21 (stereo not drawn),-0.76,100*,-0.25,20,72*,12
COC(=O)c1sccc1NC(=S)N1CC(C)CC(C)C1 (stereo not drawn),/,/,1.6,2,3,-2
Cc1cccc(C)c1N1CCN(c2ccc3nnc(C(F)(F)F)n3n2)CC1,/,/,0.17,9,48*,19
Clc1ccc(CSc2nnc(-c3ccccn3)n2Cc2ccco2)c(Cl)c1,-1.3,43,2.1,-9,52*,4
Cc1c(NS(=O)(=O)c2ccccc2)c(=O)n(-c2ccccc2)n1C,/,/,0.35,0,0,8
CS(=O)(=O)c1ccc(-c2cc(Br)sc2-c2ccc(F)cc2)cc1,/,/,-0.55,/,/,/
COc1ccc(Nc2ncnc3ccccc23)cc1,/,/,-0.47,4,6,3
